Assay outcomes from PubChem BioAssay.
S1P3 agonist: agonists of human S1P3 receptor | S1P3 NFAT-BLA reporter cells, agonism, FRET ratio; relative to 1 µM S1P, basal subtracted | Q99500 | activation, % at 4.5 µM | AID 373 | 60,000 tested, 0.1% active;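 active means activation above the screen-wide mean plus 3 SD, cut at about 4.5% in these data, passing the limit was not always enough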
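Assay system: stable CHO line with human S1P3, Gα16, NFAT-BLA reporter; Detection: FRET β-lactamase substrate fluorescence, excitation 405 nm, 460/535 nm emission ratio, background-subtracted; Read-out: percent activation versus median 1 µM S1P response, basal-subtracted, per plate; Incubation: cells plated overnight, compound 4 h 37 °C, substrate 2 h RT.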
5HT1E antag: antagonists of human 5-HT1E serotonin receptor. P28566. CHO 5-HT1E Ga15 NFAT-bla reporter, FRET, antagonist. inhibition, % at 6 µM. 65,000 tested, 0.99% active. AID 571;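 active means inhibition above a set limit, the mean inhibition across every tested compound plus 3 SD, cut at about 29% in these data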;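 further: signal is the 460 over 535 nm emission ratio of beta-lactamase substrate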
5HT1E ag: activates the human 5-HT1E serotonin receptor; AID 574; activation, % at 6 µM; CHO 5-HT1E Ga15 NFAT-bla reporter, FRET; 0% DMSO wells, 100% control agonist wells; 65,000 tested, 0.69% active; P28566;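 active means activation above a set limit, the screen-wide mean activation plus 3 SD, cut at about 8.5% in these data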
5HT1a antag: antagonists of human 5-HT1a serotonin receptor; inhibition, % at 10 µM; CHO 5-HT1a Ga15 NFAT-bla reporter, antagonist mode; 62,000 tested, 0.68% active; AID 612;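 active means inhibition above the mean of all tested compounds plus 3 SD, cut at about 43% in these data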;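 further: receptor stimulated by 5-CT agonist at 100 nM near EC80; beta-lactamase reporter measured by ratiometric fluorescence of a cleavable substrate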
Target sequence (P08908 whole entry, looked up): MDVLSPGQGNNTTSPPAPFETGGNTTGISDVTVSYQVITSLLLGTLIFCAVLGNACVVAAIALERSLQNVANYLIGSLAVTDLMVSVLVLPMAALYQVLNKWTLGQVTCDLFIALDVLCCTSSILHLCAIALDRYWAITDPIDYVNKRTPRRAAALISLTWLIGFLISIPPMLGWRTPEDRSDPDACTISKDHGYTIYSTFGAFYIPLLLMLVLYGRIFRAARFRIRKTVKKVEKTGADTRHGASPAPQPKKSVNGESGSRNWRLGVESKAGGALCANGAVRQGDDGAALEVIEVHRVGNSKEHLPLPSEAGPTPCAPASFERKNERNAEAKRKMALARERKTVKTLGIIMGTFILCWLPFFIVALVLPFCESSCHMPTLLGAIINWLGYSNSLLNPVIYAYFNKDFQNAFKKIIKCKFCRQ
5HT1a ag: agonists of human 5-HT1a serotonin receptor; P08908; CHO 5-HT1a Ga15 NFAT-bla reporter, FRET ratio; 0% basal, 100% maximal reference agonist; activation, % at 10 µM; 65,000 tested, 0.56% active;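 active means activation above the screen-wide mean activation plus 3 SD, cut at about 19% in these data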
Ec RNAP inh: inhibitors of Escherichia coli RNA polymerase; E. coli RNA polymerase, fluorescence transcription assay; inhibition, %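 (tested at 10 µM)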; P0A8V2; 62,000 tested, 0.2% active; AID 559; in the data active means inhibition above about 20%
A number is an active result. Rows were chosen to be rich in hits. Some 2.6% of all compounds tested hit in one or more screens of this group.

For CC(OC(=O)c1cccs1)C(=O)NCc1ccco1 (centres undefined) the results were S1P3 agonist inactive, 5HT1E antag inactive, 5HT1E ag 16, 5HT1a antag inactive, 5HT1a ag inactive and Ec RNAP inh inactive.
Screening COc1cc(S(=O)(=O)N2CCN(c3ccccc3F)CC2)ccc1Cl returned S1P3 agonist inactive, 5HT1E antag inactive, 5HT1E ag inactive, 5HT1a antag inactive, 5HT1a ag 21 and Ec RNAP inh inactive.
Cc1ccc(NC(=O)C2CCCN2C(=O)Oc2ccccc2)cc1 (centres undefined) was read as S1P3 agonist inactive, 5HT1E antag inactive, 5HT1E ag inactive, 5HT1a antag inactive, 5HT1a ag inactive and Ec RNAP inh inactive.
For Cc1ccc(C(=O)C2CCN(CC(=O)Nc3ccc(N(C)C)cc3)CC2)cc1 the results were S1P3 agonist inactive, 5HT1E antag inactive, 5HT1E ag 12, 5HT1a antag inactive, 5HT1a ag inactive and Ec RNAP inh inactive.
For COc1ccccc1N1CCN(Cc2ccc(OC)c(OC)c2OC)CC1 the results were S1P3 agonist inactive, 5HT1E antag inactive, 5HT1E ag 31, 5HT1a antag 62, 5HT1a ag inactive and Ec RNAP inh inactive.
Screening CCCc1cc(-c2nc(N)ncc2-c2ccc3c(c2)OCCCO3)c(O)cc1OC returned S1P3 agonist inactive, 5HT1E antag inactive, 5HT1E ag inactive, 5HT1a ag inactive and Ec RNAP inh inactive.
`CN1CCCN=C1COC(=O)C(O)(c1ccccc1)C1CCCCC1` (centres undefined) gave S1P3 agonist inactive, 5HT1E antag inactive, 5HT1E ag inactive, 5HT1a ag inactive and Ec RNAP inh inactive.
NC(=O)COC(=O)C(Cc1ccccc1)NS(=O)(=O)c1ccccc1F (centres undefined) was read as S1P3 agonist inactive, 5HT1E antag inactive, 5HT1E ag inactive, 5HT1a antag inactive, 5HT1a ag inactive and Ec RNAP inh inactive.
`COc1cc(OC)cc(-c2nnc(SCC(=O)Nc3cc(C)on3)o2)c1` gave S1P3 agonist inactive, 5HT1E antag inactive, 5HT1E ag inactive, 5HT1a antag inactive, 5HT1a ag inactive and Ec RNAP inh inactive.
For COc1ccccc1N1CCN(C/C(C)=C/c2ccccc2)CC1 the results were S1P3 agonist inactive, 5HT1E antag inactive, 5HT1E ag inactive, 5HT1a antag 84, 5HT1a ag inactive and Ec RNAP inh inactive.
O=C(CCN1C(=O)COc2ccccc21)NCCN1CCOCC1 was read as S1P3 agonist inactive, 5HT1E antag inactive, 5HT1E ag inactive, 5HT1a antag inactive, 5HT1a ag inactive and Ec RNAP inh inactive.
Screening CCCSc1nnc(Cc2cc(=O)[nH]c(=O)[nH]2)n1-c1cc(C)ccc1C returned S1P3 agonist inactive, 5HT1E antag inactive, 5HT1E ag inactive, 5HT1a antag inactive, 5HT1a ag inactive and Ec RNAP inh inactive.
Cc1ccc(-c2nnc(N3CCCCC3)c3ccccc23)cc1S(=O)(=O)N1CCN(C)CC1 was read as S1P3 agonist inactive, 5HT1E antag 31, 5HT1E ag inactive, 5HT1a antag inactive, 5HT1a ag inactive and Ec RNAP inh inactive.
`Cc1cc(C(=O)NCc2cccnc2)cs1` gave S1P3 agonist inactive, 5HT1E antag inactive, 5HT1E ag inactive, 5HT1a antag inactive, 5HT1a ag 31.3 and Ec RNAP inh inactive.
CCOc1cccc(-c2nnc3n2N=C(c2cc(OC)ccc2OC)CS3)c1 was read as 5HT1E antag 60.9, 5HT1E ag inactive, 5HT1a antag inactive, 5HT1a ag inactive and Ec RNAP inh inactive.
For CCOC(=O)c1c(NCc2ccc3c(c2)OCO3)c2ccccc2[nH]c1=O the results were S1P3 agonist inactive, 5HT1E antag inactive, 5HT1E ag inactive, 5HT1a antag inactive, 5HT1a ag inactive and Ec RNAP inh inactive.
For O=C(Nc1cc(C(F)(F)F)ccc1N1CCCC1)c1cccnc1 the results were S1P3 agonist inactive, 5HT1E antag inactive, 5HT1E ag inactive, 5HT1a antag inactive, 5HT1a ag inactive and Ec RNAP inh inactive.
`CC(C)CCNC(=O)Cn1c(=O)oc2cc(S(=O)(=O)N3CCc4ccccc43)ccc21` gave S1P3 agonist inactive, 5HT1E antag 35, 5HT1E ag inactive, 5HT1a antag inactive, 5HT1a ag inactive and Ec RNAP inh inactive.
For CCOc1ccc(NC(=O)CCN2CCN(c3ccccc3OC)CC2)cc1 the results were S1P3 agonist inactive, 5HT1E antag inactive, 5HT1E ag inactive, 5HT1a antag 100, 5HT1a ag inactive and Ec RNAP inh inactive.
O=C(CC1Oc2ccccc2NC1=O)NCCc1ccccc1 (centres undefined) was read as S1P3 agonist inactive, 5HT1E antag inactive, 5HT1E ag inactive, 5HT1a antag inactive, 5HT1a ag 49 and Ec RNAP inh inactive.
Screening CCCc1nc(SCC(=O)Nc2cc(C)on2)c2c(=O)n(C)c(=O)n(C)c2n1 returned S1P3 agonist inactive, 5HT1E antag inactive, 5HT1E ag inactive, 5HT1a antag inactive, 5HT1a ag inactive and Ec RNAP inh inactive.
`O=C(NCCN1CCN(c2ccccc2)CC1)c1cccc(Br)c1` gave S1P3 agonist inactive, 5HT1E antag inactive, 5HT1E ag inactive, 5HT1a antag inactive, 5HT1a ag inactive and Ec RNAP inh inactive.
`COc1ccc(C2C(C(=O)N3CCCC3)c3cc(OC)c(OC)cc3C(=O)N2C)cc1OC` (centres undefined) gave 5HT1E antag inactive, 5HT1E ag inactive, 5HT1a antag inactive, 5HT1a ag inactive and Ec RNAP inh inactive.
Screening COc1ccc(OC)c(NC(=O)C2C3CCC(C3=C(C)C)C2C(=O)O)c1 (centres undefined) returned S1P3 agonist inactive, 5HT1E antag inactive, 5HT1E ag inactive, 5HT1a antag inactive and 5HT1a ag inactive.
`CC1(C)CSC(=S)N1S(=O)(=O)c1ccccc1` gave S1P3 agonist inactive, 5HT1E antag inactive, 5HT1E ag inactive, 5HT1a antag inactive, 5HT1a ag inactive and Ec RNAP inh inactive.
`CCOC(=O)c1cnc2c(OC)cccc2c1N1CCN(c2ccc(OC)cc2)CC1` gave S1P3 agonist inactive, 5HT1E antag inactive, 5HT1E ag inactive, 5HT1a antag inactive, 5HT1a ag inactive and Ec RNAP inh inactive.
Screening CCOC(=O)Cc1c(C)c2ccc(N(CC)CC)cc2oc1=O returned S1P3 agonist inactive, 5HT1E antag inactive, 5HT1E ag inactive, 5HT1a antag inactive, 5HT1a ag 24.7 and Ec RNAP inh inactive.
Screening Cc1cc(/C=N/n2cnnc2)c(C)n1-c1ccc(OCc2ccccc2F)cc1 returned S1P3 agonist inactive, 5HT1E antag 29, 5HT1E ag inactive, 5HT1a antag inactive, 5HT1a ag inactive and Ec RNAP inh inactive.
For COc1ccc(-n2[nH]c(C)cc2=O)cc1 the results were S1P3 agonist inactive, 5HT1E antag inactive, 5HT1E ag inactive, 5HT1a antag inactive, 5HT1a ag inactive and Ec RNAP inh inactive.
Clc1ccc(-c2nc(NCCN3CCOCC3)c3ccccc3n2)cc1 was read as S1P3 agonist inactive, 5HT1E antag inactive, 5HT1E ag inactive, 5HT1a antag inactive and 5HT1a ag 45.
Screening Cc1ccccc1CS(=O)(=O)CCC(=O)NCCCN1CCN(c2ccccc2F)CC1 returned S1P3 agonist inactive, 5HT1E antag inactive, 5HT1E ag inactive, 5HT1a antag inactive, 5HT1a ag inactive and Ec RNAP inh inactive.
